The array DNA melting data of Ke et al. (doi:10.1101/2024.01.08.574731)

How the values were obtained:
[1] = folding enthalpy; higher = less favourable; fluorescence melt of hairpins on a sequencing array, two-state fit; settings: sodium 0.088 M
In short: (§1)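 On a sequenced MiSeq flow cell, library hairpins with annealed Cy3 and quencher oligos were imaged for Cy3 fluorescence in 2.5 °C steps up to 60 °C, in 50 mM Na-HEPES pH 8.0, 25 mM NaCl. Normalisation used pre-quench Cy3 and control constructs. Bootstrapped two-state fits gave melting temperature and folding enthalpy, combined by inverse variance across four replicates and with fitted temperatures raised by 9.35 °C to match UV melts.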

[2] = melting temperature; fluorescence melt of hairpins on a sequencing array, two-state fit, raised by 9.35 °C to match UV melts; settings: sodium 0.088 M
In short: as §1

Sequence | folding enthalpy [1] [kcal/mol] | Tm [2] [°C]
GATCATTGGAATGATC ((((((....)))))) | -36.1 | 46.5
GATCAGGCTCCTGATC ((((((....)))))) | -42.8 | 52.5
GCCGAGCGAAAGCATGGC (((..((....))..))) | -28.1 | 64
GATCATGGCGATGATC ((((((....)))))) | -49.1 | 51.5
CGAGCGGAAACGCTTTCG ((((((....)))..))) | -11.8 | 30.4
GATCTGGCATCAGATC ((((((....)))))) | -46.2 | 54.6
GGGAGTCGAAAGACCCC (((.(((....)))))) | -32.7 | 56.7
GTAAACGAAAGTTTCTAC ((((((....)))..))) | -12.3 | 30.2
GTCAATACGAAAGTAGAC (((..(((....)))))) | -12 | 27.3
GTGGAAGGAAACTTCTGC (..((((....))))..) | -14.4 | 34.1
GCAACGCGAAAGCGAAGC ((..(((....)))..)) | -12.9 | 44.9
GCCAGAGGAAACCCTGGC (((((.(....).))))) | -41 | 52.4
GTGATAGGAAACTATCAC (((((((....))))))) | -42.8 | 56.1
GCGATGGGAAACCGTCGC ((((.((....)).)))) | -50.2 | 58.9
GCAATTGGAAACAACTGC (((.(((....))).))) | -26.6 | 34.8
GATCGTTATTACGATC ((((((....)))))) | -39.8 | 56.1
GCGTCTGGAAACAGACAC (.(((((....))))).) | -12.8 | 42.7
GGCCGCGAAAGCGATGCC ((((((....)))..))) | -25.2 | 59.3
GTTTGAGGAAACCCAAAC (((((.(....).))))) | -30.3 | 36.8
GGTGACCGAAAGGTTACC (((.(((....))).))) | -40 | 60.5
TCAATGAAAATTGA (((((....))))) | -9.78 | 25
CGGGGACGGAAACGTCCG (((..(((....)))))) | -7.9 | 50.2
GTTCGGGGAAACTCGGAC ((.((.(....).)).)) | -25.6 | 39

Sequence | folding enthalpy [1] [kcal/mol] | Tm [2] [°C]
GAGCGTACGAAAGTACTC (((..(((....)))))) | -13.4 | 27
CGTCCCGGAAACGGACG (((.(((....)))))) | -27.7 | 53.2
GCTTCCGCGAAAGCGAGC (((..(((....)))))) | -11 | 35.5
GTGAGAGGAAACTCTTGC (..((((....))))..) | -20.3 | 29.4
GCGTTCTCGAAAGAGCGC (((..(((....)))))) | -34.3 | 51.1
GCGAACCGAAAGGTCGC (((.(((....)))))) | -31.8 | 67.5
GATCAGGCTTCTGATC ((((((....)))))) | -37.1 | 50.3
GACGAGAAATCGTC (((((....))))) | -28.1 | 51.2
GCGTGGCGAAAGCCTAGC ((..(((....)))..)) | -20.2 | 59.5
GCGATGTCGAAAGACCGC (((..(((....)))))) | -29.5 | 51
GTGTCAGGAAACTGATGC (..((((....))))..) | -21.1 | 38.3
GTGTGAGGAAACTCACAC (((((((....))))))) | -49.1 | 63.4
GCCTTGCGAAAGCATAGC ((..(((....)))..)) | -9.69 | 50.8
GCTCGACGAAAGTCTAGC (((.(((....))).))) | -41.8 | 49.6
GGGTCCGAAAGGAGGCCC ((((((....)))..))) | -18.7 | 50.3
GCGGATCCCCGC ((((....)))) | -23.3 | 56.4
GGGGGCGAAAGCCAACCC ((((((....)))..))) | -17.9 | 52.7
GTAGAAGGAAACTTCTAC (((((((....))))))) | -40 | 51.4
GTTTGGGGAAACTCAAAC (((((.(....).))))) | -31.7 | 43.9
GGTGTAGGAAACTGTACC (((..((....))..))) | -19.3 | 29.6
GCGACTTATCGC ((((....)))) | -24.1 | 48.8
GATCAAGGTTTGATC ((((((...)))))) | -28.5 | 42.4
GATGAGCGAAAGCTTATC (((.(((....))).))) | -28.3 | 49.1

Sequence | folding enthalpy [1] [kcal/mol] | Tm [2] [°C]
GTATAGGGAAACCTGTAC (((.(((....))).))) | -30.3 | 39.2
GATCGCTAGCGCGATC ((((((....)))))) | -34 | 66.5
GCGGTAATCCGC ((((....)))) | -24.7 | 56.2
TGGGGGAAACCCCA (((((....))))) | -17.2 | 53.5
GCCGTGCGAAAGCCGGGC (((..((....))..))) | -15.1 | 65.3
GCTCCGACGAAAGTCAGC (((..(((....)))))) | -13.3 | 32.2
GATCCTCCCCAGGATC ((((((....)))))) | -43.7 | 50.4
GCACGTCGAAAGACATGC (((.(((....))).))) | -31.7 | 52.7
GATCGTTACAACGATC ((((((....)))))) | -39 | 57.3
GACTCCGAAAGGAAAGTC ((((((....)))..))) | -24.8 | 44.4
GCTCAGCGAAAGCCAAGC (((..((....))..))) | -16.4 | 41
GCCGTACGAAAGTAGGGC (((.(((....))).))) | -40.8 | 60.1
GAGACCGAAAGGTTGCTC ((((((....)))..))) | -14.1 | 36.2
GCGACCGAAAGGTGCCGC ((((((....)))..))) | -15.6 | 50.4
GGCCTTCCGAAAGGAGCC (((..(((....)))))) | -19.1 | 38.9
GCTAAGGGAAACCTTGGC ((.((((....)))).)) | -29.4 | 47.6
GACGCCACGAAAGTGGTC (((..(((....)))))) | -8.49 | 32.1
GTAGTCGAAAGACTTAC ((((((....))).))) | -13.2 | 39.9
GTCAGCGGAAACGTTGGC (.((.((....)).)).) | -26 | 42.2
GAATTCGCGAAAGCGTTC (((..(((....)))))) | -6.23 | 19.9
GACTGAGGAAACTCGGTC (((.(((....))).))) | -41.1 | 50.4
GGCCGTGCGAAAGCAGCC (((..(((....)))))) | -16.3 | 46.6
CGCACGGAAACGTATGCG ((((((....)))..))) | -35.9 | 46.7

Sequence | folding enthalpy [1] [kcal/mol] | Tm [2] [°C]
GTGGACCCGAAAGGGCAC (((..(((....)))))) | -16.6 | 49.3
GCTATCGGAAACGGTAGC ((((.((....)).)))) | -38 | 51.8
GGCACCACGAAAGTGGCC (((..(((....)))))) | -11.6 | 38.1
GGGGCTACGAAAGTACCC (((..(((....)))))) | -22.1 | 48
GGTCCCGGAAACGGGGTC (..((((....))))..) | -14.4 | 42.8
GTTATGCGAAAGCAAAAC (((.(((....))).))) | -21 | 41.2
GCTAGTGGAAACACTAGC (((((((....))))))) | -47.7 | 61.9
GAATCCCGAAAGGGCTTC (((.(((....))).))) | -19.1 | 41.9
GTAACCGAAAGGTGGTAC ((((((....)))..))) | -12.3 | 33.8
GACCTGCGAAAGCACGTC (((.(((....))).))) | -25.4 | 42.8
GATCAACCCCTTGATC ((((((....)))))) | -35.2 | 45.5
GCGATACATCGC ((((....)))) | -27.5 | 55.7
GTGCCACGAAAGTGCAC (((.(((....)))))) | -27.5 | 58.5
GAGATCCGAAAGGAACTC (((.(((....))).))) | -32.2 | 50.2
CGACCGGAAACGGCTCG ((((((....))).))) | -28.8 | 48.2
GCAACGGGAAACCGCTAC (.(.(((....))).).) | -9.4 | 28.3
GCAGGTGGAAACATCTGC ((((.((....)).)))) | -37.8 | 52.9
GCGTAGCGAAAGCGTCGC (((..((....))..))) | -20.5 | 61.4
GGTAAACCGAAAGGTACC (((..(((....)))))) | -20.2 | 40.1
GCACAGGGAAACCTGTAC (.(((((....))))).) | -12.6 | 40.3
GCATGCGGAAACACATGC (((((.(....).))))) | -42 | 49.7
GGGTTGGGAAACCAACTC (.(((((....))))).) | -21.9 | 49.7
GCTAAGGGAAACTTTAGC (((((.(....).))))) | -21.1 | 37.9
